A short description of series [1]: Biodistribution by ex vivo fluorescence imaging of major organs. It is filed as in vivo, BALB/c nude mice. Conditions: Cy5.5-labeled, single oral 25 mg/kg, mice. Put shortly: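 Female BALB/c nude mice, acclimated 1 week and fasted 12 h overnight with water, got one oral dose of 25 mg/kg (by parent mass). Cy5.5-labeled nanoparticles were given in PBS; Cy5.5-labeled free compound as an H2O/DMSO (40:1) suspension. Four mice per group were killed at 2, 4, 6, 8 and 24 h. Heart, liver, lungs, spleen and kidneys were PBS-washed and imaged ex vivo for fluorescence. Liver intensity was quantified (n = 4, mean ± SEM).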

Series [2] is described as follows: In vivo pharmacokinetic study. More on the design: species or system BALB/c mice. To be noted: BALB/c, mouse, plasma. The method, boiled down: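 BALB/c mice (5–6 weeks, 20 ± 2 g; n = 6 per time point, 3 male + 3 female) got one IV dose (5 mg/kg) or oral gavage (100 mg/kg). Free compound was given in 5% DMSO/10% solutol HS-15/85% (20% hydroxypropyl-β-cyclodextrin in saline). Tail-vein blood was taken at 0.08–48 h and plasma separated at 2000 g, 15 min. Concentrations were measured by LC–MS/MS; parameters came from non-compartmental analysis.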

Another series is described as follows: Cytotoxicity assay. Conditions: human, HepG2 cells. It counts as cell-based. Put shortly: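 HepG2 cells were seeded at 5×10^3/well. Treatment ran 48 h at 37°C, 5% CO2: free compound at 10–50 μM, nanoparticle form at 10–100 μM. Controls got vehicle only (0.1% v/v DMSO or deionized water). Viability was read by CCK-8 and normalized to vehicle controls, mean ± SEM.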

A short description of series [3]: In vivo toxicity in the hepatic AE mouse model. Conditions: oral 100 mg/kg once daily for 30 days; for Histopathology of liver parenchyma surrounding the metacestodes: H&E. More on the design: species or system C57BL/6J mice. The method, boiled down:
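Female C57BL/6J mice were infected by portal-vein protoscolex injection. At 3 months, after ultrasound-confirmed metacestode growth, mice (n = 8/group) got oral gavage at 100 mg/kg daily for 30 days, dosed with 0.5% CMC suspensions or CMC alone. Sham-operated uninfected mice got portal saline. Afterwards, retro-orbital blood was drawn under isoflurane. Plasma (2000 g, 15 min, 4°C; stored −20°C) was assayed for ALT/AST on an automatic biochemical analyzer.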

Broadly, the AUC(0-inf) is total exposure, with the tail of the curve extrapolated. Low readings indicate low exposure, high ones high exposure. One may read the AUC(0-t) as exposure summed from dosing to a finite time, without extrapolation to infinity. A low value points to less exposure. As a reminder, the Cmax is the highest concentration seen after dosing. The Tmax is the time at which the peak concentration occurs. Usually Vd stands for the apparent volume that relates the amount in the body to the concentration in plasma or blood. The term clearance denotes the volume of plasma or blood freed of the substance per unit of time. For orientation: half-life means the time needed for the level to fall by half in the phase considered. A higher half-life goes with slow loss. As usually defined, the bioavailability is dose-corrected exposure relative to a reference, in per cent. High values mean much systemic uptake, low ones little systemic uptake. Broadly, the CC50 is the concentration at which the toxic effect on the cells reaches its halfway point. Read a high CC50 as lower toxicity to the cells. `CCCNCC(O)Cn1c2ccc(Cl)cc2c2cc(Cl)ccc21` (centres unmarked) [Compound H1402, 1-(3,6-dichloro-9H-carbazol-9-yl)-3-(propylamino)propan-2-ol]: the “Decrease of fluorescence intensity in the liver from 8 h to 24 h” value in series [1] is recorded as 49.9%. Besides, in series [2] (both, iv, 5 mg/kg), the AUC(0-inf) came to 7.6 µM·h, the AUC(0-t) stood at 7.5 µM·h, the Cmax turned out to be 2.6 µM and the Tmax came to 0.083 h. In series [2] (both, iv, 5 mg/kg), this molecule gave a Vd of 19 L/kg, a clearance of 32 mL/min/kg and a half-life of 420 min. The molecule further gave a bioavailability in series [2] (both, oral, 100 mg/kg) of 69.8%. Also, in series [2] (both, po, 100 mg/kg), the AUC(0-inf) came to 128 µM·h, the AUC(0-t) worked out at 104 µM·h, the concentration peaked (Cmax) at 4.4 µM and the Tmax amounted to 6 h. The same molecule showed a half-life in series [2] (both, po, 100 mg/kg) of 1050 min. The same molecule showed a half-life in series [2] (female, po, 100 mg/kg) of 1480 min. The molecule further showed a half-life in series [2] (male, po, 100 mg/kg) of 624 min. The CC50 at 48 h in the series “Cytotoxicity assay” was found to be 14.9 µM. For the same molecule, the “Histopathology of liver parenchyma surrounding the metacestodes” value in series [3] was “inflammatory infiltrate, fibroplastic proliferation, and hepatocellular necrosis”. For the same molecule, the “Liver transaminases (mean ALT and AST values)” value in series [3] (compared to shamed individuals) is “various degrees of increase”.

Take `CCCSc1ccc2nc(NC(=O)OC)[nH]c2c1` [albendazole, reference compound]: in series [3], the “Histopathology of liver parenchyma surrounding the metacestodes” value was “inflammatory infiltrate, fibroplastic proliferation, and hepatocellular necrosis”.

These data come from paper PMC10259527 (International Journal of Nanomedicine, 2023).
